ChEMBL document CHEMBL1128267, “Dicationic diarylfurans as anti-Pneumocystis carinii agents” (J Med Chem, 1995)

Legend:
[1] = system: Pneumocystis carinii; experiment: In vivo activity against pneumocystis carinii was determined as toxicity which indicates the death of animals at a dose of 4.8 uM/Kg/day; type: organism-based
Outline: (§1)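 Dosing intravenous unless otherwise noted; daily dose in μM/kg/day. Toxicity graded on a numerical severity scale where higher scores mean more severe toxicity and scores above 2 mean some animals died.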

[2] = system: Giardia intestinalis; experiment: Inhibitory activity for 50% on growth of Giardia lamblia in cell culture; type: functional, organism-based; details: Giardia duodenalis
[3] = target: DNA topoisomerase II (Giardia lamblia); experiment: Inhibitory activity for 50% on topoisomerase II isolated from Giardia lamblia
[4] = system: Pneumocystis carinii; experiment: In vivo activity against pneumocystis carinii was determined as toxicity which indicates the death of animals and counted cysts in a blinding protocol in lung tissue reported as % of saline treated control at a dose of 4.8 uM/Kg/day; type: organism-based
Outline: (§2)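 Dosed intravenously unless otherwise marked (some oral). Toxicity graded on a severity scale where larger values are more severe and values above 2 mean some animals died. Cysts in lung tissue counted under a blinded protocol and expressed as percent of saline-treated controls.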

[5] = system: Pneumocystis carinii; experiment: In vivo activity against pneumocystis carinii was determined as toxicity which indicates the death of animals at a dose of 2.3 uM/Kg/day; type: organism-based; outline: as §1
[6] = system: Pneumocystis carinii; experiment: In vivo activity against pneumocystis carinii was determined as toxicity which indicates the death of animals at a dose of 0.18 uM/Kg/day; type: organism-based; outline: as §1
[7] = system: Pneumocystis carinii; experiment: In vivo activity against pneumocystis carinii was determined as toxicity which indicates the death of animals and counted cysts in a blinding protocol in lung tissue reported as % of saline treated control at a dose of 2.3 uM/Kg/day; type: organism-based; outline: as §2
[8] = system: Pneumocystis carinii; experiment: In vivo activity against pneumocystis carinii was determined as toxicity which indicates the death of animals and counted uM/Kg/day; type: organism-based; outline: as §2
[9] = system: Pneumocystis carinii; experiment: In vivo activity against pneumocystis carinii was determined as toxicity which indicates the death of animals and counted cysts in a blinding protocol in lung tissue reported as % of saline treated control at a dose of 9.2 uM/Kg/day; type: organism-based; outline: as §2
[10] = system: Pneumocystis carinii; experiment: In vivo activity against pneumocystis carinii was determined as toxicity which indicates the death of animals at a dose of 9.2 uM/Kg/day; type: organism-based; outline: as §1
[11] = system: Pneumocystis carinii; experiment: In vivo activity against pneumocystis carinii was determined as toxicity which indicates the death of animals and counted cysts in a blinding protocol in lung tissue reported as % of saline treated control at a dose of 10.9 uM/Kg/day); type: organism-based; outline: as §2
[12] = system: Pneumocystis carinii; experiment: In vivo activity against pneumocystis carinii was determined as toxicity which indicates the death of animals at a dose of 10.9 uM/Kg/day; type: organism-based; outline: as §1
[13] = system: Pneumocystis carinii; experiment: In vivo activity against pneumocystis carinii was determined as toxicity which indicates the death of animals at a dose of 0.027 (uM/kg/day); type: organism-based; outline: as §1
[14] = system: Pneumocystis carinii; experiment: In vivo activity against pneumocystis carinii was determined as toxicity which indicates the death of animals and counted cysts in a blinding protocol in lung tissue reported as % of saline treated control at a dose of 13.3 (uM/kg/day); type: organism-based; outline: as §2
[15] = system: Pneumocystis carinii; experiment: In vivo activity against pneumocystis carinii was determined as toxicity which indicates the death of animals and counted cysts in a blinding protocol in lung tissue reported as % of saline treated control at a dose of 0.027 (uM/kg/day); type: organism-based; outline: as §2
[16] = system: Pneumocystis carinii; experiment: In vivo activity against pneumocystis carinii was determined as toxicity which indicates the death of animals and counted cysts in a blinding protocol in lung tissue reported as % of saline treated control at a dose of 2.7 (uM/kg/day); type: organism-based; outline: as §2
[17] = system: Pneumocystis carinii; experiment: In vivo activity against pneumocystis carinii was determined as toxicity which indicates the death of animals at a dose of 13.3 (uM/kg/day); type: organism-based; outline: as §1
[18] = system: Pneumocystis carinii; experiment: In vivo activity against pneumocystis carinii was determined as toxicity which indicates the death of animals and counted cysts in a blinding protocol in lung tissue reported as % of saline treated control at a dose of 66.3 (uM/kg/day); type: organism-based; outline: as §2
[19] = system: Pneumocystis carinii; experiment: In vivo activity against pneumocystis carinii was determined as toxicity which indicates the death of animals and counted cysts in a blinding protocol in lung tissue reported as % of saline treated control at a dose of 0.27 (uM/kg/day); type: organism-based; outline: as §2
[20] = system: Pneumocystis carinii; experiment: In vivo activity against pneumocystis carinii was determined as toxicity which indicates the death of animals at a dose of 2.7 (uM/kg/day); type: organism-based; outline: as §1
[21] = system: Pneumocystis carinii; experiment: In vivo activity against pneumocystis carinii was determined as toxicity which indicates the death of animals at a dose of 66.3 (uM/kg/day); type: organism-based; outline: as §1
[22] = system: Pneumocystis carinii; experiment: In vivo activity against pneumocystis carinii was determined as toxicity which indicates the death of animals at a dose of 0.27 (uM/kg/day); type: organism-based; outline: as §1
[23] = system: Pneumocystis carinii; experiment: In vivo activity against pneumocystis carinii was determined as toxicity which indicates the death of animals at a dose of 23.3 uM/Kg/day; type: organism-based; outline: as §2
[24] = system: Pneumocystis carinii; experiment: In vivo activity against pneumocystis carinii was determined as toxicity which indicates the death of animals and counted cysts in a blinding protocol in lung tissue reported as % of saline treated control at a dose of 23.3 uM/Kg/day; type: organism-based; outline: as §2
[25] = system: Pneumocystis carinii; experiment: In vivo activity against pneumocystis carinii was determined as toxicity which indicates the death of animals and counted cysts in a blinding protocol in lung tissue reported as % of saline treated control at a dose of 22.1 (uM/kg/day); type: organism-based; outline: as §2
[26] = system: Pneumocystis carinii; experiment: In vivo activity against pneumocystis carinii was determined as toxicity which indicates the death of animals at a dose of 22.1 (uM/kg/day); type: organism-based; outline: as §1

Cl.Cl.OCCN1CCN=C1c1ccc(-c2ccc(-c3ccc(C4=NCCN4CCO)cc3)o2)cc1
No. of dead animals [1]: 3
IC50 [2]: 4600 nM
IC50 [3]: 20 µM
Control [4]: 107.3%

Cl.Cl.c1cc(-c2ccc(-c3ccc(C4=NCCCCN4)cc3)o2)ccc1C1=NCCCCN1
No. of dead animals [5]: 3
No. of dead animals [6]: 0
Control [7]: 2.9%
IC50 [2]: 930 nM
Control [8]: 115.4%
IC50 [3]: 1.5 µM

Cl.Cl.c1cc(-c2ccc(-c3ccc(C4=NC5CCCCC5N4)cc3)o2)ccc1C1=NC2CCCCC2N1 (configuration not stated)
Control [9]: 80.5%
IC50 [2]: 4000 nM
IC50 [3]: 3 µM
No. of dead animals [10]: 1

CCN1CCN=C1c1ccc(-c2ccc(-c3ccc(C4=NCCN4CC)cc3)o2)cc1.Cl.Cl
IC50 [2]: 3300 nM
IC50 [3]: 25 µM

Cl.Cl.c1cc(-c2ccc(-c3ccc(C4=NCCCN4)cc3)o2)ccc1C1=NCCCN1
Control [11]: 0.4%
No. of dead animals [12]: 2
IC50 [2]: 85 nM
IC50 [3]: 0.5 µM

Cl.Cl.N=C(N)c1ccc(-c2ccc(-c3ccc(C(=N)N)cc3)o2)cc1
No. of dead animals [13]: 0
Control [14]: 2.1%
Control [15]: 55.9%
Control [16]: 8.3%
No. of dead animals [17]: 0
Control [18]: 28.4%
Control [19]: 4.8%
No. of dead animals [20]: 0
No. of dead animals [21]: 0
No. of dead animals [22]: 0

N[C+](N)c1ccc(-c2ccc(-c3ccc([C+](N)N)cc3)o2)cc1
IC50 [2]: 440 nM

Cl.c1cc(-c2ccc(-c3ccc(C4=NCCN4)cc3)o2)ccc1C1=NCCN1
IC50 [2]: 1950 nM
Toxicity [23]: 2 number of dead animals
IC50 [3]: 3 µM
Control [24]: 35.4%

N=C(N)c1ccc(OCCCCCOc2ccc(C(=N)N)cc2)cc1 [PENTAMIDINE]
Control [25]: 3.66%
No. of dead animals [26]: 2
